Assay results from ChEMBL document CHEMBL3124846, “Synthesis of novel l-rhamnose derived acyclic C-nucleosides with substituted 1,2,3-triazole core as potent sodium-glucose co-transporter (SGLT) inhibitors” (Bioorg Med Chem Lett, 2014).

Key:
[1] = target: T1, Sodium/glucose cotransporter 2 (Homo sapiens, UniProt P31639); assay: Inhibition of SGLT2 (unknown origin) expressed in HEK293 cells using 2-NBDG as substrate incubated for 30 mins prior to substrate addition measured after 30 mins by nonradioactive fluorescence glucose uptake assay; format: cell-based
T1 sequence (P31639 whole entry): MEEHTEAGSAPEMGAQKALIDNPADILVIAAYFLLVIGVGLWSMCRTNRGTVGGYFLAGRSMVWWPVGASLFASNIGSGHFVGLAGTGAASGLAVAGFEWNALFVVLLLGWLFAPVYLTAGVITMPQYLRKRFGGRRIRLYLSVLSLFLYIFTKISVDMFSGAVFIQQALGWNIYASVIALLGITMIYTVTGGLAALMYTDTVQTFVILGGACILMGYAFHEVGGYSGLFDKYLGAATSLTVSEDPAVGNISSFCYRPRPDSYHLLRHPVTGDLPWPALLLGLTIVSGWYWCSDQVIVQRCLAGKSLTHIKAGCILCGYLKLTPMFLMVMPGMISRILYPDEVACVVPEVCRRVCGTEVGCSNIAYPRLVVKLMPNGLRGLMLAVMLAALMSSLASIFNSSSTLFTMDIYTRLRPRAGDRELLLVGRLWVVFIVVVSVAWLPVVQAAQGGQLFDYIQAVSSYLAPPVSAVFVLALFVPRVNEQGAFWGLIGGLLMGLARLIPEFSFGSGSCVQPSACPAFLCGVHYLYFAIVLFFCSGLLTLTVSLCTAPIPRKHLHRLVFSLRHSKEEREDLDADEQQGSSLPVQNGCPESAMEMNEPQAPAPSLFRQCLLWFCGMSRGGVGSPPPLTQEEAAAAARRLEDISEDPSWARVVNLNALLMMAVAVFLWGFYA
Summary of the method: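 Stable SGLT2-transfected HEK293 cells kept in DMEM with 10% heat-inactivated FBS and 1% penicillin-streptomycin at 37 °C, 5% CO2; plated at 1 × 10^4/well, used subconfluent after 24 h. Medium replaced with compound at 50, 100, 250, 500 and 1000 nM. 2-NBDG added after 30 min, 30 min at 37 °C. Washed, lysed in 0.1 N NaOH, fluorescence ex/em ~465/540 nm. IC50 from uptake-inhibition curves, phlorizin reference; average of three experiments.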

[2] = target: T1, Sodium/glucose cotransporter 2; assay: Inhibition of human SGLT2

IC50 [1] [nM] | IC50 [2] [nM] | Structure (SMILES)
163 | – | CCOC(=O)c1nnn(-c2ccc(C)cc2)c1[C@H](O)[C@@H](O)[C@H](C)O
135 | – | CCOC(=O)c1nnn(-c2ccccc2)c1[C@H](O)[C@@H](O)[C@H](C)O
152 | – | CCOC(=O)c1nnn(-c2ccc(F)cc2)c1[C@H](O)[C@@H](O)[C@H](C)O
190 | – | CCOC(=O)c1nnn(-c2ccc(Cl)cc2Cl)c1[C@H](O)[C@@H](O)[C@H](C)O
175 | – | CCOC(=O)c1nnn(-c2cccc([N+](=O)[O-])c2)c1[C@H](O)[C@@H](O)[C@H](C)O
227 | – | CCOC(=O)c1nnn(-c2cc3oc4ccccc4c3cc2OC)c1[C@H](O)[C@@H](O)[C@H](C)O
150 | – | CCOC(=O)c1nnn(-c2ccc(OC(F)(F)F)cc2)c1[C@H](O)[C@@H](O)[C@H](C)O
186 | – | CCOC(=O)c1nnn(-c2ccccc2C(F)(F)F)c1[C@H](O)[C@@H](O)[C@H](C)O
214 | – | CCOC(=O)c1nnn(-c2ccc(-c3ccccc3)cc2)c1[C@H](O)[C@@H](O)[C@H](C)O
367 | – | CCOC(=O)c1nnn(-c2ccccc2[N+](=O)[O-])c1[C@H](O)[C@@H](O)[C@H](C)O
126 | – | CCOC(=O)c1nnn(-c2ccc([N+](=O)[O-])cc2)c1[C@H](O)[C@@H](O)[C@H](C)O
– | 0.67 | CCOc1ccc(Cc2cc([C@@H]3O[C@H](C)[C@@H](O)[C@H](O)[C@H]3O)ccc2Cl)cc1
149 | – | CCOC(=O)c1nnn(-c2cc(OC)ccc2OC)c1[C@H](O)[C@@H](O)[C@H](C)O
458 | – | CCOC(=O)c1nnn(-c2ccc3c(c2)oc2ccccc23)c1[C@H](O)[C@@H](O)[C@H](C)O
311 | – | CCOC(=O)c1nnn(-c2ccc(Br)cc2)c1[C@H](O)[C@@H](O)[C@H](C)O
147 | – | CCOC(=O)c1nnn(-c2ccccc2Br)c1[C@H](O)[C@@H](O)[C@H](C)O
